Reference: ChEMBL document CHEMBL5331127, “Discovery of ARD-2051 as a Potent and Orally Efficacious Proteolysis Targeting Chimera (PROTAC) Degrader of Androgen Receptor for the Treatment of Advanced Prostate Cancer” (J Med Chem, 2023)
Activity calls are given as the source filed them. No cut-off for these calls is given here.

What was measured:
[1] = molecular target: T1, Androgen receptor (Homo sapiens) (UniProt P10275); test: Induction of androgen receptor degradation in human VCaP cells at 1 uM after 24 hrs by Western blotting analysis relative to control; type: cell-based
T1 sequence (whole entry): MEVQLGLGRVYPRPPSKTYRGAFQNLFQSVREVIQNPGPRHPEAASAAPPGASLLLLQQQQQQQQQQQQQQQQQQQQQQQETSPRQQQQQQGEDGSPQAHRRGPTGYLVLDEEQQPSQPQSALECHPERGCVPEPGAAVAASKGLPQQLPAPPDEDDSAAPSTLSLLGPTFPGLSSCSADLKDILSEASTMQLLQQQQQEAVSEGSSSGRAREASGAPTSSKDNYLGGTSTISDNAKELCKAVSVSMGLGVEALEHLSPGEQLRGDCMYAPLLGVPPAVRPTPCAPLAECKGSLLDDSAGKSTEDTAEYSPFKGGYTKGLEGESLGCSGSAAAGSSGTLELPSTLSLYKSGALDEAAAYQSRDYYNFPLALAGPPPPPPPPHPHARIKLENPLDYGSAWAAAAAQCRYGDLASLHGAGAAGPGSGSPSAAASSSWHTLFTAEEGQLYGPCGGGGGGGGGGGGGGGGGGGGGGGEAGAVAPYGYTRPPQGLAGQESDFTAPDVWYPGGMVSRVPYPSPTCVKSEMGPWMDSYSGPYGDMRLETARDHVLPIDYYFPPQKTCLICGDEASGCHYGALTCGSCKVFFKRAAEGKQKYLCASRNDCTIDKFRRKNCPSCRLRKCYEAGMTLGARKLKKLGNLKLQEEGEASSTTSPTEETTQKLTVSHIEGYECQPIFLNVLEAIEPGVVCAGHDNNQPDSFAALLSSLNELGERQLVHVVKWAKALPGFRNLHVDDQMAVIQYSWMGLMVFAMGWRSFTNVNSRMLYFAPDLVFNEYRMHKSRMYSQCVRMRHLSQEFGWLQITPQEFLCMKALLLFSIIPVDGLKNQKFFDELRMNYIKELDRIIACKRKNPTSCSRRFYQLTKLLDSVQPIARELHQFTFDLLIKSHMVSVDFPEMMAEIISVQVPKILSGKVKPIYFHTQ
Summary of the method: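 VCaP cells treated for 24 h at 10, 100 or 1000 nM. AR protein measured by Western blotting.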

[2] = Drug concentration in ICR mouse plasma at 10 mg/kg, po measured after 1 hr; type: ADME, organism-based
Summary of the method: (§1)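 Mice given a single 10 mg/kg dose by oral gavage, 3 mice per time point. Plasma drug levels measured at 1, 3, 6 and 24 h; mean ± SD reported.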

[3] = Drug concentration in ICR mouse plasma at 10 mg/kg, po measured after 6 hrs; type: ADME, organism-based; summary of the method: as §1
[4] = tested on: VCaP; test: Growth inhibition in human VCaP cells incubated for 4 days by WST-8 assay; type: functional, cell-based; conditions: 96 h
[5] = tested on: LNCaP; test: Growth inhibition in human LNCaP cells incubated for 4 days by WST-8 assay; type: functional, cell-based; conditions: 96 h
[6] = tested on: LNCaP; test: Growth inhibition in human LNCaP cells incubated for 4 days by WST-8 assay relative to control; type: functional; conditions: time 4 day
Summary of the method: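 LNCaP cells grown in RPMI 1640 with 10% FBS, treated for 4 days. Viability read by WST-8 assay.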

[7] = tested on: VCaP; test: Induction of androgen receptor degradation in human VCaP cells at 100 nM pretreated with thalidomide for 2 hrs followed by compound addition and 3 hrs by Western blot analysis; type: functional, cell-based; conditions: time 5.0 hrs
Summary of the method: (§2)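 LNCaP or VCaP cells pretreated 2 h with DMSO, ARi-12 (10 μM), thalidomide (10 μM), MG-132 (3 μM) or MLN4924 (0.5 μM), then given degrader at 100 nM for 3 h. AR measured by Western blot with GAPDH as loading control.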

[8] = tested on: LNCaP; test: Induction of androgen receptor degradation in human LNCaP cells at 100 nM pretreated with ARi-12 for 2 hrs followed by compound addition and 3 hrs by Western blot analysis; type: functional, cell-based; conditions: time 5.0 hrs; summary of the method: as §2
[9] = Downregulation of KLK3 gene expression in human LNCaP cells at 10 nM incubated for 24 hrs by qRT-PCR analysis; type: functional
Summary of the method: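 LNCaP cells (RPMI 1640) or VCaP cells (DMEM Glutamax), both with 10% FBS, treated for 24 h. KLK3 mRNA measured by qRT-PCR and calculated by the comparative CT method against GAPDH and vehicle.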

[10] = Metabolic stability in dog liver microsomes assessed as half life at 1 uM measured upto 45 mins in presence of NADPH by LC-MS/MS analysis; type: ADME, Canis lupus familiaris, Microsome; conditions: 0.75 h
Summary of the method: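 Pooled liver microsomes from each species: 1 μM compound with 0.5 mg/mL microsomes and 1.7 mM NADPH in 0.1 M K-phosphate, pH 7.4, 5 mM MgCl2, 37 °C. Sampled at 0, 5, 10, 15, 30 and 45 min with cold ACN quench. No-NADPH incubation as negative control; ketanserin as positive control. LC-MS/MS; half-life from ln(remaining) versus time.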

[11] = Metabolic stability in dog hepatocytes assessed as half life at 1 uM measured upto 120 mins in presence of NADPH by LC-MS/MS analysis; type: ADME, cell-based, Canis lupus familiaris, Hepatocyte; conditions: 2 h
[12] = Metabolic stability in monkey hepatocytes assessed as half life at 1 uM measured upto 120 mins in presence of NADPH by LC-MS/MS analysis; type: ADME, cell-based, Macaca mulatta, Hepatocyte; conditions: rhesus monkey, 2 h
[13] = Metabolic stability in dog plasma assessed as half life at 1 uM measured upto 120 mins by LC-MS/MS analysis; type: ADME, cell-free, Canis lupus familiaris; conditions: 2 h
Summary of the method: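 Compound at 1 μM final in pre-warmed plasma of each species, 37 °C for up to 2 h. ACN/IS quench at 0, 5, 15, 30, 60 and 120 min; LC/MS. Procaine as reference (benfluorex for rat). t1/2 = 0.693/slope of ln(fraction remaining) versus time.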

[14] = Plasma protein binding in monkey at 1 uM after 5 hrs by equilibrium dialysis based LC-MS/MS analysis; type: ADME, cell-free, Macaca mulatta; conditions: rhesus monkey
Summary of the method: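 Equilibrium dialysis of pooled plasma of each species spiked at 1 μM against 0.1 M sodium phosphate, pH 7.4. 5 h at 37 °C with shaking at 60 rpm. Both sides matrix-matched, ACN/IS quench, LC/MS. % bound = 100 − (buffer/plasma peak-area ratio × 100); recovery also calculated. Warfarin as reference.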

[15] = Half life in Sprague-Dawley rat at 1 mg/kg, iv measured upto 24 hrs by LC-MS/MS analysis; type: ADME, organism-based; conditions: in vivo
Summary of the method: (§3)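 Male ICR mice (2 mg/kg), male SD rats (1 mg/kg) or male Beagle dogs (1 mg/kg) given a single intravenous dose in 10% PEG400 + 90% PBS adjusted to pH 8.0 with NaOH.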

[16] = AUC(0 to t) in ICR mouse at 2 mg/kg, iv measured upto 24 hrs by LC-MS/MS analysis; type: ADME, organism-based; design: time < 24 hrs, dose 2 mg/kg, route iv; conditions: in vivo; summary of the method: as §3
[17] = Drug concentration in CB17 SCID mouse plasma xenografted with human VCaP cells at 12.5 mg/kg, po measured after 6 hrs by LC-MS/MS analysis; type: ADME, organism-based
Summary of the method: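 SCID mice bearing one VCaP tumour each given a single oral 12.5 mg/kg dose in 100% PEG200. Plasma and tumour tissue collected at 6 and 24 h, 3 mice per time point. Values are mean ± SD.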

[18] = tested on: VCaP; test: Antitumor activity against human VCaP cells xenografted in CB17 SCID mouse assessed as tumor growth inhibition at 30 mg/kg, po administered for 21 days; type: functional; conditions: 504 h, time 21 day, read-out: TGI

C[C@H]1CC2(CCN(c3ccc(C(=O)N4CCN(C5CN(c6ccc7c(c6)C(=O)N(C6CCC(=O)NC6=O)C7=O)C5)CC4)cc3)CC2)CN1c1ccc(C#N)c(Cl)c1 (stereo partly drawn)
Activity [1]: > 95% | concentration at 1 h [2]: 495 ng/mL | concentration at 6 h [3]: 369 ng/mL | IC50 [4]: 10 nM | IC50 [5]: 13 nM | Imax [6]: 100% | Activity [7]: inactive | Activity [8]: inactive | Activity [9]: 79% | t1/2 [10]: > 1 h | t1/2 [11]: > 2 h | t1/2 [12]: > 2 h | t1/2 [13]: > 2 h | PPB [14]: 99.2% | t1/2 [15]: 2.1 h | AUCt [16]: 8850 ng·h/mL | concentration at 6 h [17]: 985 ng/mL | inhibition in vivo at 30 mg/kg [18]: 80%
